Data reported in the EternaBench riboswitch data.

System: MS2 coat protein
Test: apparent Kd, MS2 coat protein; higher = weaker binding; RNA-MaP array; FMN 200 µM where present
In short: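 Each design was made on Illumina sequencing-chip clusters by stalled E. coli RNA polymerase and titrated with SNAP-549-labelled MS2 coat protein from 0.7 or 1.5 nM, doubling to 3 µM, in the absence and then the presence of constant ligand. The buffer was 100 mM Tris-HCl pH 7.5, 80 mM KCl, 4 mM MgCl2, BSA, DTT, yeast tRNA and Tween-20. The apparent Kd is the median of filtered per-cluster fits of binding curves, with green signal normalised to red-channel RNA signal and control-cluster median Fmax.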

[1] = designed as: OFF switch for flavin mononucleotide, no ligand
[2] = ligand present: flavin mononucleotide, designed as: OFF switch for flavin mononucleotide
[3] = designed as: ON switch for flavin mononucleotide, no ligand
[4] = ligand present: flavin mononucleotide, designed as: ON switch for flavin mononucleotide

| Sequence | apparent Kd [1] [nM] | apparent Kd [2] [nM] | apparent Kd [3] [nM] | apparent Kd [4] [nM] |
| --- | --- | --- | --- | --- |
| CGCCUCAGUUCAGGAUAUGUAUGGGUCUAACGAACAGAAGGGAACAUGAGGAUCACCCAUGUAAAUAGGGCCAAAGGCUUGAUA | 35.8 | 208 |  |  |
| UCGAACUUUCAUGAAAUUCGCACAUGAGGAUCACCCAUGUACGAGGAUAUGUACUUAAACGGCUAACAGAAGGCGUACUGGGCA | 105 | 71.8 |  |  |
| GCGAGCAUACAGAAGGGAUCGUCGUCGCGGCUGUCAGGAUAUGUAGCUUGGCCUAAACAUGAGGAUCACCCAUGUAUAAUGCUA |  |  | 111 | 18.6 |
| CCGGAAAUGCAGGAUAUCGUAUCGGAUACGAUACGAGAAGGGUAUACAUGAGGAUCACCCAUGUGUCCUCCCGG | 38.3 | 109 |  |  |
| AGUAGAUCAGGAUAUACAUAAAUGAUAAUUAUGUACCUAAUACAUGAGGAUCACCCAUGUAGAAGGGAUCUACA | 14.9 | 17.9 |  |  |
| GCACGAGACUAAGGAUAUGGUGUACCUACAUGUAACAUGAGGAUCACCCAUGUAGUAAGUAUGAUUCAGAAGGUAGAGACGUGC |  |  | 47.3 | 18.6 |
| CUUUUGUGAGGAUAUUCGUAGUAGGGUCAUGGUACUAUUACGGAGAAGGCACAUGAGGAUCACCCAUGUUCCUU | 15.4 | 45.1 |  |  |
| AAUUAGGUCACAGGAUAUACAACAACCAAUGCUGUAGAAGGGUGACACAUACUUAGCUGACAUGAGGAUCACCCAUGUAACCAC |  |  | 31.4 | 8.87 |
| CCCGUGUUAGGAUAUACGGCACACCCACAAACGGGUAUAUAGUAGAAGGAACAUGAGGAUCACCCAUGUAAAAC | 20.2 | 46.5 |  |  |
| CAAAGGGAAGGAUAUACAUCAGGCGACCUGGUGGGCACCUAACAUGAGGAUCACCCAUGUAGAAGGUCCAGGGA | 22.4 | 14.9 |  |  |
| GCCAUCGCAUGAGGAUAUGGUCAGCUUUGCUGACCAGAAGGCAUGUCAAUAGACAUGAGGAUCACCCAUGUAGUUAAGAUGGCA |  |  | 797 | 54 |
| UGCCAAGCAGGAUAUGCACGUAAUAACAUGAGGAUCACCCAUGUGACCGAUUUAUAUUCUGCAGAAGGGCUUGGUU | 138 | 242 |  |  |
| UACAGCCGCAUCCCAUCGCUGGAAGAGGAUAUACAUCAUCGCGCACUCACAUGAGGAUCACCCAUGUAGAAGGCUUCCUGGCGG | 7.94 | 25.4 |  |  |
| CACGUACAUGAGGAUCACCCAUGUUAGGAUAUGCCGGGUAAGAGAAAACUAAAAAUCCGUAGAAGGGACGAAAC | 34.1 | 33.8 |  |  |
| CGGAUCGCAUGAGGAUAUGGUCAGGUUUCCUGACCAGAAGGCAUGUCAUAAGACAUGAGGAUCACCCAUGUAGUUAAGAUCCGA |  |  | 577 | 40.2 |
| GCGUUCUUGUAGAAGGUACAUACAAUAUCUUAUAAACACAUGACACAUGAGGAUCACCCAUGUUGUAAGGAUAUACAUGAACGC |  |  | 6.29 | 7.73 |
| GGUUAUUGCAAGGAUAUGCUUUUUUUUUAUAUUGCAGAAGGUGCAACAUGAGGAUCACCCAUGUUGGAGGGAUU | 30.9 | 59.5 |  |  |
| ACGACGAAAGUCGAACGAUGAUCGAGAAGGACAUGAGGAUCACCCAUGUUCCGUGUAACACGCAUGUAGGAUAUCGAUCAUCGA | 5.17 | 11.4 |  |  |
| UUUUUGUCAGGAUAUCCACCCACCACCUUCGGGUGGUGGGUGGAGAAGGGACAUGAGGAUCACCCAUGUAGUUU | 74.6 | 221 |  |  |

| Sequence | apparent Kd [1] [nM] | apparent Kd [2] [nM] | apparent Kd [3] [nM] | apparent Kd [4] [nM] |
| --- | --- | --- | --- | --- |
| GAUUAACAUGAGGAUCACCCAUGUGAGGAUAUGGACUGGCUCACUUUCCGAUUCCCGUCUAGAAGGCGCAUCUU | 38.3 | 38.3 |  |  |
| GCCAUCGCAUGAGGAUAUGCUCGGGUUUCCCGAGCAGAAGGCAUGUAAUAAAACAUGAGGAUCACCCAUGUAGUUAAGAUGGCA |  |  | 8.29 | 5.36 |
| UACAGCUUGACAGGAUAUACAUGUCAGCGAAAGCUGACUAUCUUAAUAACAUGAGGAUCACCCAUGUAGAAGGGUCGAGCUGUA | 16.8 | 26.6 |  |  |
| CGUAUGAUGUCAGGAUAUGACGCUGAGAGCACGUCAGAAGGGACAUGAGGAUCACCCAUGUUGGGCUAAUGAAGCUAUGGCACU | 14.6 | 43.5 |  |  |
| GGUCCACAUGAGGAUCACCCAUGUUAGGAUAUCUCGCCCGAGCCCAUAUGGGCCAGGCAGAGAAGGAAUGUGAA | 23.7 | 23.5 |  |  |
| AAAUCCGCUGAGGAUAUCAUGACUGAGAGGUCAUGAGAAGGCGGUACAUGAGGAUCACCCAUGUCUAUGGGCAA | 492 | 454 |  |  |
| AUAUGAUAGAUAGGAUAUACAGUGGUUUUAUAAGUAGAAGGAUCAAAUGGGAAUUAUACAUGAGGAUCACCCAUGUUUUUGGAU |  |  | 58.6 | 40.4 |
| UUGAUUAUACAAGGAUAUCAAUUGUAUACAAGUCAUACAUGAGGAUCACCCAUGUUUUAUUUUUUUGAGAAGGUGUAUUGUCAG |  |  | 38.9 | 24 |
| UGGAUCAUCGGAGGAUAUCAUGUAUAUACAUGAGGAUCACCCAUGUCGUACGAGAGUACGGAGAUUGAGAAGGCCGAUGAUCCU |  |  | 38.8 | 14.9 |
| UUGGACGUCGUAGGAUAUGUAGGAUAUUCCUACAUGAGGAUCACCCAUGUUGACAUGGAAGAAGGACAGAAGGACGCUGUCCAU |  |  | 576 | 8.85 |
| AUACAUGAGGAUCACCCAUGUUACUGGGUCUAUAUAGAACGUAGAAGGAUGUAUUUAAGAAUAACAUAGGAUAUACUUUAUAGU | 60.4 | 38.2 |  |  |
| AGAAAGUCAGGAUAUCAGAAUAAGUCGAAAACGACUAGUAAUGAGAAGGGACAUGAGGAUCACCCAUGUAAGAA | 30.6 | 37.4 |  |  |
| CAGUUGGGCUCAGGAUAUCGGGUUUAACAUGAGGAUCACCCAUGUCGUCCGCGAAAGCGGAAUCACGAGAAGGGAGACCAGCGA |  |  | 9.12 | 6.42 |
| AAAAAGUCAGGAUAUAUCAAAAAAAAAGAAAAAAAAAAAAGAUAGAAGGGACAUGAGGAUCACCCAUGUAAAAA | 50.9 | 42.1 |  |  |
| UUACUACAUGAGGAUCACCCAUGUCAGGAUAUUGUAUAUGCCUUGGAAUACGUGUUUACAAGAAGGGACUAUAU | 24.1 | 25.4 |  |  |
| GUCAGCUCGUGAGGAUAUACAACACUGCUUCGGCAGUGUAUUACGAUCACAUGAGGAUCACCCAUGUAGAAGGCACGAGCUGAU | 15.2 | 307 |  |  |
| ACGGCAAUCGAAGGAUAUGGUUACAUGAGGAUCACCCAUGUCUAGGGUCUAAUUAGGUAUAACUACCAGAAGGUCGAAGGCCUA | 67.6 | 72.5 |  |  |
| AUAUUUAAUGAGGAUAUCGUUGCGGGUACGUAGCGAGAAGGCAUUACAUGAGGAUCACCCAUGUAGUGUGGGUU | 21.3 | 68.3 |  |  |
| GUCGUGUGAGGAUAUGGUUCGUCGCAGUGGCGGUCGGCGACCUAGAAGGCACAUGAGGAUCACCCAUGUAUGUG | 122 | 84 |  |  |

| Sequence | apparent Kd [1] [nM] | apparent Kd [2] [nM] | apparent Kd [3] [nM] | apparent Kd [4] [nM] |
| --- | --- | --- | --- | --- |
| AUCAGCUCGUCAGGAUAUACGUCACUGCGUCAGCAGUGUUGUAAGAUCACAUGAGGAUCACCCAUGUAGAAGGGACGAGCUGAU | 5.91 | 10.2 |  |  |
| ACAUUGUUAGGAUAUGCUGCUCGUCACUUGCGUGAUGAGUAGCAGAAGGAACAUGAGGAUCACCCAUGUAAAAA | 33.1 | 44.3 |  |  |
| CAGCUCGUGUGAGGAUAUGCCGCCGUUUCGGCUGCAGAAGGUGCUACGUUACAUGAGGAUCACCCAUGUCUCUGUUGUUUCGUU |  |  | 23.5 | 20.6 |
| UUGGACGUCGUAGGAUAUGUAGGAUAUUCCUACAUGAGGAUCACCCAUGUUGACAUGGAAGAAGGACAGAAGAACGAUGUCCAU |  |  | 161 | 4.92 |
| GCAAACACAUGAGGAUCACCCAUGUGGAAAGAGCAAUUAGGCUAGGAUAUUCAUGUCGUUUGCAAGAAGAAGGAGCCAUAGUGG |  |  | 560 | 157 |
| CUUUCGUGAGGAUAUGUGGCUUCGAUCGUGAGAUCGAAGCUACAGAAGGCACAUGAGGAUCACCCAUGUUCCUC | 38.5 | 544 |  |  |
| AAACCACAUGAGGAUCACCCAUGUGAGGAUAUGAUACUAUGUACUUCGGUACAUAGUAUCAGAAGGCAUAUGAA | 24.6 | 25.1 |  |  |
| AGGUGAGCCGUCAGGAUAUGCGUUCCGUAGGGUCAGCAGAAGGGACAUGAGGAUCACCCAUGUUUCGCACGUGG | 34.2 | 71.1 |  |  |
| GGUGGACAUGAGGAUCACCCAUGUGAGGAUAUCGGCUAUCUACUCGCUGACGGCUGCUCGAGAAGGCACAUUGU | 70.7 | 107 |  |  |
| UUCAGCUCGUGAGGAUAUACAUGUGCUGGAAACAGCACUAAUUAAUUCACAUGAGGAUCACCCAUGUAGAAGGCACGAGCUGAG | 15.7 | 18.1 |  |  |
| CACAAGAAAGUCGAAGGUUGAAGUAGAAGGUUUAUAACAUGACAUGAGGAUCACCCAUGUGCCAAGAAGGAUAUGCUUUAAUCG | 11.4 | 9.43 |  |  |
| CUCAAACAUGAGGAUCACCCAUGUGUUGUCGUGGGAGGAUAUCCCAGUUCGGUGGCGUCGGGAGAAGGCCUAUGUC |  |  | 141 | 64.7 |
| GACUUGCGCACAGGAUAUCCACAGAGCGGACGUGGAGAAGGGUGACAUGAGGAUCACCCAUGUACGUAAGUCUGGAUCACUUCC |  |  | 29.4 | 26.1 |
| GCUAGUAUUGCAGGAUAUUGAGAAUAAUUAUGGCAAGAAGGGCAUAACAUGAGGAUCACCCAUGUAUUCCUUAGUGAUACUAGC | 9.07 | 8.33 |  |  |
| GGCGGGCGGGAGGAUAUUCGGGCUGUUUGGCUUGGAGAAGGCUCGACAUGAGGAUCACCCAUGUUUGGGUCGCC | 16.2 | 27 |  |  |
| UUUUUGUGAGGAUAUCAGUAGUAAAAAAAUAAAAUUACUACUGAGAAGGCACAUGAGGAUCACCCAUGUUUUUC | 38.2 | 117 |  |  |
| GUAACAUGAGGAUCACCCAUGUAUAGAACACUCAAUAGAUCUGAGGAUAUACUAGAAUUUACGUAGUAGAAGGCAGUGGGUACA |  |  | 64.1 | 33.6 |
| UAGUAUAAGGGCAUUACACAUGAGGAUCACCCAUGUACGUUAGAGGAUAUGCAUUACAGUUGAAAGUAGAAGGUUAGAGAAGGG | 40.5 | 46.5 |  |  |
